Screening data from PubChem BioAssay.
PAFAH1B3 FP inh: PAFAH1B3 (human) inhibition; Q15102; recombinant PAFAH1B3, FP-rhodamine probe, fluorescence polarization; inhibition, % at 3.39 µM; 340,000 compounds, 0.28% hits; AID 492972;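 active means inhibition above the screen-wide average of all tested compounds plus 3 SD, cut at about 25% in these data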;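 further: 0% = enzyme with DMSO only and 100% = wells lacking PAFAH1B3 protein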
VIM-2 inhibitor: inhibitors of Pseudomonas aeruginosa VIM-2 metallo-beta-lactamase; purified VIM-2, nitrocefin hydrolysis, epi-absorbance fluorescence; 290,000 compounds, 0.89% hits; inhibition, % at 5.6 µM;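 active means inhibition above the mean of all tested compounds plus 3 SD, cutoff set per screening run, cut at about 7.5% in these data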;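 further: red hydrolysis product quenches plate fluorescence so inhibitors raise well fluorescence; 0% = enzyme with DMSO and 100% = DMSO without enzyme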
IMP-1 inh-1: blocks Pseudomonas aeruginosa IMP-1 metallo-beta-lactamase; purified IMP-1, nitrocefin hydrolysis, epi-absorbance fluorescence; inhibition, % at 5.6 µM; 290,000 compounds, 0.45% hits; AID 1556;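 active means inhibition above the mean plus 3 SD of all compounds in the same screening run, cut at about 4.5% in these data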;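 further: 0% = IMP-1 with DMSO and 100% = DMSO wells lacking enzyme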
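system = purified recombinant IMP-1 beta-lactamase | amount = 0.2 nM IMP-1, as dispensed | medium = HEPES buffer pH 7.1 with ZnSO4 and Brij 35 | times = 25 °C, 15 min preincubation, 25 min reaction | detection = plate fluorescence quenching by hydrolysis product, ex 480/em 530 nm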
PAFAH1B2 inh: PAFAH1B2 (human) inhibition. P68402. recombinant PAFAH1B2, FP-rhodamine activity probe, fluorescence polarization. inhibition, % at 3.39 µM. 340,000 compounds, 1.2% hits;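 active means inhibition above the mean of all tested compounds plus 3 SD, cut at about 24% in these data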;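 further: 0% = enzyme with DMSO and 100% = wells lacking PAFAH1B2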
pPAFAH FP inh: pPAFAH (human) enzyme inhibition; AID 463082; Q13093; 330,000 compounds, 1.5% hits; inhibition, % at 3.39 µM; recombinant pPAFAH, FP-rhodamine probe fluorescence polarization;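 active means inhibition above the mean inhibition across the screen plus 3 SD, cut at about 25% in these data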;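 further: inhibitors block binding of the rhodamine activity-based probe so polarization drops; 0% = enzyme with DMSO and 100% = wells lacking pPAFAH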
Target sequence (Q13093 whole entry, looked up): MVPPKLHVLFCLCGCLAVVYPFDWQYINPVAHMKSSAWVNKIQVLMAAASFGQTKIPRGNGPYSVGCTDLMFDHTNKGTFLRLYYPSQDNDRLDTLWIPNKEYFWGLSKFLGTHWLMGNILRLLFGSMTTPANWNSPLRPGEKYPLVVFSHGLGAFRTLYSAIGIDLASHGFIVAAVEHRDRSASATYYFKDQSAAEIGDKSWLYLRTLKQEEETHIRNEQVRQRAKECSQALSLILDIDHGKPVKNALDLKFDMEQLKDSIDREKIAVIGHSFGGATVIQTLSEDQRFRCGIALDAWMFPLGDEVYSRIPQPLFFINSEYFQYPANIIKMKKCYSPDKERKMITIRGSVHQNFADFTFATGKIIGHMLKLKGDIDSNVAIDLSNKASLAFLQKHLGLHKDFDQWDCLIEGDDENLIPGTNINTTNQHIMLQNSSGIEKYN
PAFAH2 inh: inhibitors of human PAFAH2 | inhibition, % at 3.39 µM | Q99487 | recombinant PAFAH2, FP-rhodamine activity probe, fluorescence polarization | 340,000 compounds, 0.99% hits;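 active means inhibition above the mean over all tested compounds plus 3 SD, cut at about 30% in these data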;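 further: inhibitors block probe labeling of enzyme so polarization drops; 0% = enzyme with DMSO and 100% = wells lacking PAFAH2 protein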
IMP-1 inh-2: IMP-1 inhibition, counter-screen for VIM-2 inhibitors | inhibition, % at 5.6 µM | 1,300 tested, under 10 active | AID 1856 | shares compounds with VIM-2 inhibitor | purified IMP-1, nitrocefin hydrolysis, epi-absorbance fluorescence; call rule not given here;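 further: 0% = enzyme with vehicle and 100% = vehicle without enzyme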
VIM-2 FRET inh: inhibits VIM-2 in FRET assay to exclude epi-absorbance artifacts. inhibition, % at 5.6 µM. 1,300 compounds, 23% hits. AID 1857. shares compounds with VIM-2 inhibitor. purified VIM-2, CCF2 FRET substrate hydrolysis;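 active means inhibition above the mean of all tested compounds plus 3 SD, cut at about 19% in these data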;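 further: 0% = VIM-2 plus DMSO and 100% = no enzyme wells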
TEM-1 counter-1: TEM-1 inhibition, counter-screen for VIM-2 inhibitors; shares compounds with VIM-2 inhibitor; Purified TEM-1, nitrocefin hydrolysis, epi-absorbance fluorescence; inhibition, % at 5.6 µM; 1,300 compounds, 3% hits; AID 1866;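 active means inhibition above that campaign's mean inhibition plus 3 SD, cut at about 0.46% in these data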;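 further: 0% = TEM-1 with DMSO and 100% = TEM-1 with 100 µM potassium clavulanate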
Target sequence (P62593 whole entry, looked up): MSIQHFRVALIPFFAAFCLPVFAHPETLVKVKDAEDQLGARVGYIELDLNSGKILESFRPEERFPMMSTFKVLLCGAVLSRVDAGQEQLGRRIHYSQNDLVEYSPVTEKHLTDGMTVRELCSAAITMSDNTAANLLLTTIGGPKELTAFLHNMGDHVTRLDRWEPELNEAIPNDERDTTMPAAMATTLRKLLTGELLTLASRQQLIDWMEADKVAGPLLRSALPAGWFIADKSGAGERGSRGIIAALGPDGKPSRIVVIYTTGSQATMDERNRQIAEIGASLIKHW
VIM-2 inh conf: confirmation of P. aeruginosa VIM-2 metallo-beta-lactamase inhibitors; shares compounds with VIM-2 inhibitor; purified VIM-2, nitrocefin hydrolysis, epi-absorbance; inhibition, % at 5.6 µM; 1,300 compounds, 96% hits; AID 2187;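 active means inhibition of the VIM-2 beta-lactamase enzyme above about 11% from the earlier first-round screen, limit read from the data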;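 further: 0% = VIM-2 with DMSO and 100% = buffer wells without enzyme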
VIM-2 confirm: VIM-2 inhibition, confirmation assay | shares compounds with IMP-1 inh-1 | 200 compounds, 73% hits | inhibition, % at 5.6 µM | purified VIM-2 enzyme, nitrocefin absorbance; in the data active means inhibition above about 8%;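 further: 0% = enzyme with vehicle and 100% = no enzyme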
TEM-1 counter-2: blocks E. coli TEM-1 beta-lactamase, VIM-2 IMP-1 counter-screen; shares compounds with IMP-1 inh-1; nitrocefin absorbance inhibition; inhibition, % at 5.6 µM; 200 compounds, 50% hits; in the data active means inhibition above about 0.66%
IMP-1 confirm: confirmation of P. aeruginosa IMP-1 metallo-beta-lactamase inhibitors | shares compounds with IMP-1 inh-1 | purified IMP-1 enzyme, absorbance substrate hydrolysis | inhibition, % at 5.6 µM | 200 compounds, 60% hits; in the data active means inhibition above about 4.9%;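 further: 0% = enzyme with vehicle and 100% = vehicle without enzyme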
pPAFAH confirm: confirmation of human plasma PAF acetylhydrolase (pPAFAH) inhibitors; shares compounds with pPAFAH FP inh; recombinant pPAFAH, FP-Rh probe fluorescence polarization; inhibition, % at 3.39 µM; 2,300 compounds, 72% hits;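 active means mean inhibition of the triplicate above the hit cutoff set for the earlier primary screen, cut at about 25% in these data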;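 further: 0% = enzyme with DMSO and 100% = wells lacking pPAFAH enzyme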
An asterisk follows results filed as active; nt = not tested or not shown. In the library only some 3.6% were active in any assay of this set; here they are far more common.

SMILES | PAFAH1B3 FP inh | VIM-2 inhibitor | IMP-1 inh-1 | PAFAH1B2 inh | pPAFAH FP inh | PAFAH2 inh | pPAFAH confirm | others
CCS(=O)(=O)NCc1nnc2n1-c1ccc(Br)cc1C(c1ccccc1Cl)=NC2 | 3 | nt | nt | 2 | 2 | 0 | nt
CN(C)c1ccc(/C=C2/C(=O)NC(=O)N(Cc3ccco3)C2=O)cc1 | 10 | -1 | 0 | 0 | 9 | 9 | nt
O=c1[nH]c(=O)n(C2CCCCC2)c(O)c1C=Nc1ccc(N2CCOCC2)cc1 | 9 | -3 | -3 | 4 | 3 | 0 | nt
CN(C)[C@@H]1C(=O)C(C(N)=O)=C(O)[C@@]2(O)C(=O)C3=C(O)c4c(O)cccc4[C@@](C)(O)[C@H]3[C@H](O)[C@@H]12 | 57* | 0 | -1 | 35* | 82* | 64* | 75*
COC(=O)C1=C(c2ccc(S(C)(=O)=O)cc2)C[C@@H]2CC[C@H]1N2C(=O)NCCNC(C)=O | -8 | nt | nt | -1 | 2 | -2 | nt
Cc1cccc(OCCn2cccc2/C=C2/C(=O)NC(=O)N(Cc3ccco3)C2=O)c1 | nt | 3 | 0 | nt | 22 | nt | nt
CCOC(=O)c1[nH]c2ccc(OC)cc2c1C(SCC(=O)O)c1ccc(C(F)(F)F)cc1 (configuration not stated) | 6 | -5 | 3 | 8 | 10 | 9 | nt
O=C1NC(=O)N(Cc2ccco2)C(=O)/C1=C\c1cccn1CCOc1ccc(Cl)cc1 | -3 | -2 | -5 | 35* | 40* | 7 | 3
CC(=O)c1ccc2c(c1)C1C(Cl)C(Sc3ccccc3[N+](=O)[O-])CC1C(C(=O)O)N2 (configuration not stated) | 31* | -3 | -2 | 8 | 54* | 42* | 27*
CN1C(=O)C(=Cc2ccc(OCC(=O)Nc3ccccc3)cc2)C(=O)N(C)C1=O | 7 | 1 | -1 | -1 | -3 | -14 | nt
Cc1cc(OCC(=O)NCc2cccnc2)c2c3c(c(=O)oc2c1)CCCC3 | 13 | 33* | -3 | 0 | 2 | 5 | nt | IMP-1 inh-2=-3;VIM-2 FRET inh=-2;TEM-1 counter-1=-9;VIM-2 inh conf=40*
O=C1NC(=O)N(Cc2ccco2)C(=O)/C1=C/c1ccc(-c2cccc([N+](=O)[O-])c2)o1 | 6 | 2 | -4 | 4 | 66* | 37* | 36*
C/C=C1\CN2[C@H]3C[C@@]45c6ccccc6N(C)[C@H]4[C@@H]2CC1C3[C@H]5O (some centres not stated) | 3 | nt | nt | 2 | 7 | -2 | nt
CC(C)N1C(=O)/C(=C/C=C/c2ccco2)C(=O)N(Cc2ccco2)C1=O | -1 | -1 | -1 | 3 | 38* | 22 | 1
CCOC(=O)C1CCCN(c2ccc([N+](=O)[O-])c3nonc23)C1 (configuration not stated) | 39* | 26* | 27* | 50* | nt | 46* | nt | VIM-2 confirm=28*;TEM-1 counter-2=34*;IMP-1 confirm=23*
CCSC(=O)N1CCCCCC1 | 8 | nt | nt | -2 | -6 | 12 | nt
O=C(O)c1cccc2c1NC(C(=O)O)C1CC(Sc3ccccc3[N+](=O)[O-])C(Cl)C21 (configuration not stated) | 49* | 2 | 5.2* | 31* | 96* | 82* | 79*
O=P(O)(O)Oc1ccccc1P(=O)(c1ccccc1)c1ccccc1 | 7 | 17* | -3 | 6 | 6 | 2 | nt | IMP-1 inh-2=-3;VIM-2 FRET inh=23*;TEM-1 counter-1=-4;VIM-2 inh conf=21*
CN1C(=O)/C(=C/c2cccn2-c2ccc3ccccc3c2)C(=O)NC1=S | 9 | -4 | -5 | 39* | 39* | 39* | 13
O=c1[nH]c(=S)n(-c2ccc(Cl)cc2)c(O)c1C=Nc1ccc(N2CCOCC2)cc1 | 5 | -2 | -5 | 0 | 43* | 14 | 20
Cc1cc(=O)oc2c(C)c(OCC(=O)N3CCN(Cc4ccccc4)CC3)ccc12 | 1 | 45* | -4 | 4 | 7 | -4 | nt | IMP-1 inh-2=-3;VIM-2 FRET inh=-1;TEM-1 counter-1=-8;VIM-2 inh conf=60*
Cc1ccc2nc(N3CCC(C(=O)N4CCC5(CC4)OCCO5)CC3)sc2c1 | 9 | 1 | -4 | 3 | 11 | 2 | nt
CCC1CN1P1(=O)OCC(C)([N+](=O)[O-])CO1 (configuration not stated) | -3 | nt | nt | -3 | nt | 1 | nt
Cc1cc(OCC(=O)NCC(O)c2ccccc2)c2c3c(c(=O)oc2c1)CCCC3 (configuration not stated) | -1 | 2 | -4 | 4 | 5 | 4 | nt
O=C(C1CCN(c2nc3ccc(Br)cc3s2)CC1)N1CCC2(CC1)OCCO2 | 2 | 0 | 0 | 0 | 36* | 1 | 26*
Cc1c(C)c2ccc(OCC(=O)N3CCN(Cc4ccccc4)CC3)cc2oc1=O | 10 | nt | nt | -3 | 3 | 11 | nt
C=C1[C@H]2C[C@H]3[C@H]4N5C[C@]6(C)CCC[C@]47[C@H]([C@H]2O)[C@]3(C[C@]5(O)[C@H]67)[C@@H]1O | 3 | nt | nt | -2 | 0 | -2 | nt
C=CCN1C(=O)NC(=O)/C(=C\c2ccc(-c3ccccc3[N+](=O)[O-])o2)C1=O | 7 | -1 | 0 | 4 | 6 | 22 | nt
O=C(Cn1ncc2c3ccccc3n(Cc3cccc(Cl)c3)c2c1=O)N1CCC2(CC1)OCCO2 | 14 | -6 | -5 | 5 | 40* | 19 | 37*
Oc1ccc(/C=N/NP(=S)(c2ccccc2)c2ccccc2)c(O)c1O | 8 | -1 | -5 | -3 | 41* | 7 | 63*
